Article PMC11656131 (Angewandte Chemie (International Ed. in English), 2024)
“Also recorded” adds a separate entry of the source.

Molecular target: T1, CERT (Homo sapiens, UniProt Q9Y5P4)
T1 sequence (Q9Y5P4 1-598 isoform Q9Y5P4-2): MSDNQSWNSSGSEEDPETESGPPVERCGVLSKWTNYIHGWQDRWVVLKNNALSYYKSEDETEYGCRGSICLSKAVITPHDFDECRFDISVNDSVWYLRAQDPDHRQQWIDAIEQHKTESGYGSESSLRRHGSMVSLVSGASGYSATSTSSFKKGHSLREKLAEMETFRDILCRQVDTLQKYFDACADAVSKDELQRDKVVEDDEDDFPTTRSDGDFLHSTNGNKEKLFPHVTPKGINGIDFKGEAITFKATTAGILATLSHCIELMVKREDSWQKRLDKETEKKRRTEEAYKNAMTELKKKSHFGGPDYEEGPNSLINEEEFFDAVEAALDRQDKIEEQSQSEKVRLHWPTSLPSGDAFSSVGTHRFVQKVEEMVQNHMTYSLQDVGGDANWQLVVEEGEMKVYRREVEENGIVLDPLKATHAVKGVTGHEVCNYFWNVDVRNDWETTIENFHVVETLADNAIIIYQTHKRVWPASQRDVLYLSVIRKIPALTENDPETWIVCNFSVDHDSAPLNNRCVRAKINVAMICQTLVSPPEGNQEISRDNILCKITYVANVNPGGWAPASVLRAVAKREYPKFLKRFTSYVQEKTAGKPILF
Experiment: NanoBRET live-cell CERT assay
Type: cell-based
Details: cells pre-treated with SACLAC
Method in brief: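 HeLa cells (or CERT-deficient HeLa) were transfected with NLuc fused N-terminally to full-length CERT, split into 96-well plates next day and incubated overnight. Nano-Glo Vivazine live-cell substrate was added, then NR-Cer acceptor (0.2 µM, or titrated) with test compound. mBRET was read relative to untreated (100% BRET). Library screen at 0.2 µM in single determination; dose-response in triplicate, Hill fit.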

## CCCCCCCCCCCCCCC[C@@H](O)[C@H](CO)NC(=O)CCl [SACLAC]
  mBRET after pre-treatment with acid ceramidase inhibitor: no effect on BRET efficiency; also recorded: only slightly elevated mBRET values
